Beta2AR agonist: agonists of human beta-2 adrenergic receptor inducing internalization; Am2.2-beta2AR cells, FAP receptor internalization, flow cytometry; response, % (concentration not given with the values); 340,000 tested, 0.43% active;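 active = response above a set limit, near 3 SD of response in nonfluorescent compounds, cut at about 42% in these data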
Target sequence (P07550 whole entry, looked up): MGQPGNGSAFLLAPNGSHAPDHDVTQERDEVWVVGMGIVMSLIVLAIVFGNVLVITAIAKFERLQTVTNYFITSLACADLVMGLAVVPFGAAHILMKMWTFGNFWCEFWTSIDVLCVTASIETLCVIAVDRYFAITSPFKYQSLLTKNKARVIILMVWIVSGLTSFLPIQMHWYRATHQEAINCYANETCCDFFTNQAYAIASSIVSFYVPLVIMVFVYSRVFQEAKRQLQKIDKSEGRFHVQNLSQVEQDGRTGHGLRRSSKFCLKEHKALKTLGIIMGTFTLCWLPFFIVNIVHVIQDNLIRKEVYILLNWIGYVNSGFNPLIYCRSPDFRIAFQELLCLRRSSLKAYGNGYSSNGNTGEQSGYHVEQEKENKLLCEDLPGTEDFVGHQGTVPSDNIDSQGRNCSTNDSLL
Cardio protect: modulators protecting cardiomyocytes from myocardial damage. 360,000 tested, 0.63% active. protection from H2O2 cell death, % at 20 µM. H9c2 cardiomyocytes, H2O2 injury protection, ATPLite, 2 h;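 active = compounds giving at least 50% protection of heart cells from peroxide-induced death in the single-dose screen, raw or plate-pattern-corrected value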
aDG glyco up: alpha-DG glycosylation activation; Pro5-aDG cells, alpha-DG glycosylation AlphaScreen (IIH6); 0% Pro5, 100% B10-LARGE cell signal; activation, % at 10 µM; 360,000 tested, 0.22% active;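 active = activation of at least 8% versus controls, or a plate z-score of at least 8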;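 note: Pro5 are CHO cells carrying HIG-tagged alpha-DG that lacks glycosylation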
PfGluPho inh: PfG6PD (Plasmodium falciparum) enzyme inhibition; 350,000 tested, 0.78% active; inhibition, % at 20 µM; PfGluPho enzyme, NADPH resazurin-diaphorase fluorescence;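 active = inhibition reaching at least a set limit at 20 µM in the primary screen, cut at about 59% in these data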
HKDC1 inh: HKDC1 (human) hexokinase inhibition | inhibition, % at 20 µM | recombinant HKDC1, G6PDH/diaphorase resazurin coupled fluorescence | AID 493160 | Q2TB90 | 340,000 tested, 0.16% active;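 active = inhibition above about 35% when tested at 20 µM, limit read from the data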
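System: Recombinant HKDC1 hexokinase | Amount: HKDC1 at 5 µg/mL | Reagent: Glucose with 1 mM ATP | Doses: Single 20 µM dose | Incubation: Reaction time 90 min, room temperature, protected from light | Signal: Coupled resazurin fluorescence, excitation 525 nm, emission 613 nm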
UCH37 inh: inhibitors of human deubiquitinating enzyme UCH37. Q9Y5K5. purified proteasome/UCH37, Ub-AMC cleavage fluorescence. inhibition, % (no concentration beside the values). 330,000 tested, 0.33% active. AID 588478;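 active = mean inhibition over replicate wells above about 20%, limit read from the data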
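Schedule: 30 min plus 25 min, room temperature / Material: human UCH37 within purified proteasomes / Technique: AMC fluorescence intensity at 355/460 nm / Buffer or medium: pH 7.4 Tris-HCl (50 mM) with ovalbumin, ATP-MgCl2, DTT / Controls: wells without proteasome as full block, compound-free enzyme plus substrate as uninhibited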
Numbers stand for hits; . = inactive; / = no result shown. Compounds with a hit are over-represented: about 2.1% of the library has one in this group of screens.

SMILES	Beta2AR agonist	Cardio protect	aDG glyco up	PfGluPho inh	HKDC1 inh	UCH37 inh
COC(=O)c1ccc2c(c1)C(C)(C)C(/C=C/c1ccc(OC)c(OC)c1OC)=[N+]2C	57.1	.	.	.	.	.
CC(=NOC(=O)c1ccc(OC(C)C)cc1)c1ccc(C)c(C)c1	/	/	/	/	/	.
Cc1nnc(NN=Cc2ccc(-c3ccccc3F)o2)n1N	/	/	/	/	/	.
CCOC(=O)c1ccc(-c2ccc(C3Nc4ccccc4C(=O)N3O)o2)cc1 (stereo not given)	.	59.3	.	.	.	.
COc1ccc(CNC(C)CCc2ccccc2)cc1 (stereo not given)	.	.	.	.	.	.
Cc1ccc(C(=O)O)cc1N=Cc1cc(Br)cc(Br)c1O	.	77	.	.	.	.
O=C(CCc1nc2ccccc2c(=O)[nH]1)Nc1cccc(S(=O)(=O)N2CCCCC2)c1	.	.	.	.	.	.
Cc1cccc(Nc2nnc(SCC(=O)c3c(N)n(C4CC4)c(=O)[nH]c3=O)s2)c1	.	.	.	.	.	.
CCCCn1c(SCC(=O)c2ccc(O)c(O)c2)nc2ccsc2c1=O	.	92	.	.	.	.
CCOc1ccc(C(C)=NNC(=O)C(OC)c2ccccc2)cc1 (stereo not given)	/	/	/	/	/	.
COc1ccc(Cl)cc1C=NNC(=O)c1c(-c2ccccc2)noc1C	/	/	/	/	/	.
O=C(Nc1nn[nH]n1)c1cccc([N+](=O)[O-])c1	.	.	.	.	.	/
Cc1cc(C)c(S(=O)(=O)/N=C2\C=C(NS(=O)(=O)c3ccccc3)C(=O)c3ccccc32)c(C)c1	.	.	.	.	.	/
O=C(NC1CCCCC1)C(c1ccc2ncccc2c1)N(Cc1cccs1)C(=O)c1cccs1 (stereo not given)	.	51.3	.	.	.	.
COc1ccc(OC)c(NC(=O)c2cc3c(=O)n4ccccc4nc3n2C)c1	.	.	.	.	.	.
CN(C)CCCn1c2c3ccccc3ccc2c2oc(=O)c3ccccc3c21	43	.	.	.	.	/
CCn1c(CSc2nc3ccccc3s2)nnc1SCC(=O)c1ccc(Cl)cc1	.	.	.	.	.	.
COc1ccc(NC(=O)N(CCCN(C)C)Cc2cc3cc(OC)ccc3[nH]c2=O)cc1	.	51.1	.	.	.	.
COc1ccc(/C=N/Nc2ccc([N+](=O)[O-])cc2)cc1Cn1cc([N+](=O)[O-])cn1	.	.	.	.	.	/
C(/C=C/c1ccccc1)=NNc1ccc2nncn2n1	/	/	/	/	/	.
COc1ccc([C@H]2CC(=O)C=C(c3ccc(OC(F)(F)F)cc3)C2)cc1	.	.	.	.	.	.
Cc1ccc(C(=O)NN=C/C=C/c2ccc(Br)cc2)cn1	/	/	/	/	/	.
Nc1nnc2c(n1)CCCC2	.	.	.	.	.	21
CC1Cc2ccccc2C(=O)N1 (stereo not given)	.	96.6	.	.	.	.
C#CCNC(=O)C1=C[C@@H](c2ccc(Br)cc2)[C@H](CCCO)[C@@H](OCC)O1	.	.	.	.	.	24
SMILES	Beta2AR agonist	Cardio protect	aDG glyco up	PfGluPho inh	HKDC1 inh	UCH37 inh
O=C1C=C(Nc2ccc(O)cc2)C(=O)c2ccccc21	.	.	.	.	.	.
c1coc(-c2nnc(-c3ccco3)nn2)c1	.	.	.	.	.	32
O=Cc1cc2ccccc2nc1SCc1ccc(Cl)cc1	46	.	.	.	.	.
COc1ccc(NC2=C(NCCO)C(=O)c3ccccc3C2=O)cc1	66	.	.	.	.	.
O=S(=O)(/N=C(/Sc1ccccc1)c1ccccc1)c1ccccc1	.	52	.	.	.	/
COc1cc(/C=N/NC(=O)c2cc(O)cc(O)c2)ccc1OC(=O)c1ccccc1	.	56	.	.	.	/
CCOc1cc(NC(=S)NCC2CCCO2)c(OCC)cc1NC(=O)c1cccc(C)c1 (stereo not given)	47	.	.	.	.	.
S=C(NN=Cc1ccc2ncccc2c1)Nc1ccccc1	/	/	/	/	/	.
Cc1ccccc1/C=N/Nc1ccnc2cc(Cl)ccc12	48	.	.	.	.	/
Cc1ccc(C2=[N+]([O-])C3(CCCCCC3=NO)N(O)C2(C)C)o1 (stereo not given)	/	/	/	/	/	.
CN(CC(=O)Nc1ccccc1Cl)C(=O)COC(=O)c1cccs1	.	.	.	.	.	.
O=C(CON=Cc1ccc(OC(F)F)cc1)NCc1ccco1	/	/	/	/	/	.
CCOC(=O)c1[nH]cnc1N=Nc1c(O)ccc2ccccc12	.	65	.	.	.	.
CC(=O)c1cccc(Nc2nc(-c3sc(N)nc3C)cs2)c1	.	70.4	.	.	.	.
O=C(NN=Cc1ccc2c(c1)OCO2)C(=O)Nc1cccc(Cl)c1	/	/	/	/	/	.
CC(C)CNc1nnnc2c1sc1nc(N3CCOCC3)c3c(c12)CC(C)(C)SC3	.	.	.	.	.	.
COc1ccc(OCc2cc(C(=O)NC3CCOCC3)no2)c2ccccc12	.	.	.	.	.	24.3
Cc1ccc(S(=O)(=O)NCc2ccncc2)c(C)c1C	.	.	7.2	.	.	.
CC1(C)Cc2c(c(N3CCOCC3)nc3sc4c(NN)ncnc4c23)CS1	.	59	.	.	.	.
CCCCOc1ccc(/C=C/C(=O)OCC(=O)N2CC(=O)Nc3ccccc32)cc1OCC	44	.	.	.	.	.
CC1Cc2ccccc2N1C(=O)CNCCCN(C)C (stereo not given)	.	.	.	.	.	.
CCn1c(SCC(=O)NN=Cc2ccc(C)s2)nc2ccccc21	/	/	/	/	/	.
CC1CCCCC12NC(=O)N(CC(=O)N(C)Cc1nc3ccccc3c(=O)[nH]1)C2=O (stereo not given)	.	.	.	.	.	.
NC(N)=NN=Cc1ccc(OCc2ccccc2)c(OCc2ccccc2)c1	/	/	/	/	/	.
C#CCOCCOCCOCCNc1nc(N2CCN(C(=O)CCCCCCCCCCNC(=O)Cn3cc(CCCCCN)nn3)CC2)nc(N2CCN(C(=O)CCCCCCCCCCNC(=O)[C@@H]([C@H](C)O)n3cc(C)nn3)CC2)n1	55.0	.	.	.	.	.
